Consider 13 compounds from ChEMBL document CHEMBL1136250, “N1-benzenesulfonylgramine and N1-benzenesulfonylskatole: novel 5-HT6 receptor ligand templates” (Bioorg Med Chem Lett, 2003).

Molecules are shown by their SMILES.

Experiment [1] addresses 5-hydroxytryptamine receptor 6 (Homo sapiens, UniProt P50406). The experiment in a line: Binding affinity towards human 5-hydroxytryptamine 6 receptor. In outline: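 Competition binding with [3H]LSD (1 nM final), 90 min at room temperature in 50 mM Tris–Cl, 10 mM MgCl2, 0.1 mM EDTA, pH 7.40; clozapine defines non-specific binding. Test agent 1–10,000 nM; Ki by LIGAND fitting, triplicate determinations.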

Another experiment relates to HEK293. Kind of experiment: Inhibition of 5-HT stimulated cAMP production in HEK-5-HT6 cells. Format: functional, cell-based. The note with it: Homo sapiens. In outline: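 HEK cells expressing 5-HT6 receptors; the compound was tested alone for agonist-induced cAMP production, and against 5-HT-stimulated cAMP production. IC50 was calculated for inhibition of the 5-HT-stimulated cAMP response.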
(Cyclic AMP is a second messenger, typically raised through Gs and lowered through Gi signalling.)

A short description of experiment [2]: pA2 value was determined.

5-hydroxytryptamine receptor 6, sequence (P50406 whole entry): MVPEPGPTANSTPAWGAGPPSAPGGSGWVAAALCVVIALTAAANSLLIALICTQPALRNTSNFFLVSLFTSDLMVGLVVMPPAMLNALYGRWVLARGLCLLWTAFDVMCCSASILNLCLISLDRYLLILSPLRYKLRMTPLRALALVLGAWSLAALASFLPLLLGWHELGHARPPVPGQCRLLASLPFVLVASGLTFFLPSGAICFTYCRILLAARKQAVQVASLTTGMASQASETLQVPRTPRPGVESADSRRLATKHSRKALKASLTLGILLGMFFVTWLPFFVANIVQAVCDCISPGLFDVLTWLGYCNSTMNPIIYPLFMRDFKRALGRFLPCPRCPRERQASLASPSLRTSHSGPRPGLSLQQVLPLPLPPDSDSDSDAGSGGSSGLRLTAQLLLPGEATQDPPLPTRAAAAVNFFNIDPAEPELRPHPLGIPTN

For orientation: Ki means a measure of affinity in units of concentration, obtained from inhibition or displacement. A high value points to lower affinity. In turn, `CCN(CC)CCc1cn(S(=O)(=O)c2ccc(N)cc2)c2ccccc12` came in with a Ki in experiment [1] of 0.0006 µM.
Still for that read-out and setting: to `COc1ccc2c(c1)c(CCN(C)Cc1ccccc1)cn2S(=O)(=O)c1ccccc1` belongs 0.043 µM; to `CCN(CC)CCc1cn(S(=O)(=O)c2ccc(NC(C)=O)cc2)c2ccccc12`, 0.09 µM.
In the case of `COc1ccc2c(c1)c(CCN(C)Cc1ccccc1)cn2S(=O)(=O)c1ccc(N)cc1`, the affinity in experiment [1] corresponds to a Ki of 0.003 µM.
With `COc1ccc2c(c1)c(CCN(C)C)cn2S(=O)(=O)c1ccc(NC(C)=O)cc1`, the Ki in experiment [1] was determined as 0.034 µM.
As a reminder, the IC50 is the point on the concentration scale where inhibition reaches its midpoint. A low value points to greater potency in that assay. For `CN(C)Cc1cn(S(=O)(=O)c2ccccc2)c2ccccc12`, the IC50 in the experiment with HEK293 was 0.88 µM.
Regarding `CN(C)CCc1cn(S(=O)(=O)c2ccccc2)c2ccc(O)cc12`, the Ki in experiment [1] amounted to 0.028 µM.
On the same count and under the same terms, under `CCN(CC)CCc1cn(S(=O)(=O)c2ccc(N)cc2)c2ccc(OC)cc12` stands 0.0006 µM.
In the case of `CCN(CC)CCc1cn(S(=O)(=O)c2ccc(NC(C)=O)cc2)c2ccc(OC)cc12`, the Ki in experiment [1] was determined as 0.23 µM.
Still for that read-out and setting: under `CCN(CC)CCc1cn(S(=O)(=O)c2ccccc2)c2ccc(OC)cc12` stands 0.0062 µM; under `CNCCc1cn(S(=O)(=O)c2ccccc2)c2ccc(OC)cc12`, 0.023 µM.
As usually defined, the pA2 is the negative logarithm of the molar antagonist concentration that doubles the agonist concentration needed for the same response. `Cc1cn(S(=O)(=O)c2ccc(N)cc2)c2ccccc12`: in experiment [2], the pA2 was 7. In the experiment with HEK293, this compound registered an IC50 of 0.32 µM.
As to `CC(=O)Nc1ccc(S(=O)(=O)n2cc(CCN(C)C)c3ccccc32)cc1`, the Ki in experiment [1] was found to be 0.027 µM.
